Screening results deposited in PubChem BioAssay by The Scripps Research Institute Molecular Screening Center.
CHRM5 agonist: human M5 muscarinic receptor agonists, primary screen, CHO-K1 cells, Fluo-8 calcium fluorescence; activation, % at 3 µM; actives 0.19% (n = 360,000); CHO-K1 hM5 cells; 0% DMSO wells, 100% maximal acetylcholine response; Muscarinic acetylcholine receptor M5 (Homo sapiens), P08912;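 active = activation above the run's mean over test compounds plus 3 SD, cut at about 23% in these data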;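 also: signal is peak over basal fluorescence ratio across the kinetic read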
Target sequence (P08912 whole entry, looked up): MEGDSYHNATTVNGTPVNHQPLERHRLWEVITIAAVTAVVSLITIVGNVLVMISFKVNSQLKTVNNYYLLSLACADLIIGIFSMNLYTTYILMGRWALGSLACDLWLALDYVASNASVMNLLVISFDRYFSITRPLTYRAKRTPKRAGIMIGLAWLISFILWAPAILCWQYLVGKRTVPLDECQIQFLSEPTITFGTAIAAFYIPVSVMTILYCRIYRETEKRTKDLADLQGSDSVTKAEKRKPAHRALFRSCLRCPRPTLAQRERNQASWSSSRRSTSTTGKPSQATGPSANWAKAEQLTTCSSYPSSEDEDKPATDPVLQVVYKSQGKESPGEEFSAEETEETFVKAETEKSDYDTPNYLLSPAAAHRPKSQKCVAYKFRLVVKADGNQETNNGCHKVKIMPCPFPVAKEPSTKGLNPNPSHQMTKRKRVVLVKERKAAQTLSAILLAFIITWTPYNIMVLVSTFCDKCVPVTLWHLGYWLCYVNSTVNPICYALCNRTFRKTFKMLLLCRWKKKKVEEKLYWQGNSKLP
M1 PAM: human M1 muscarinic receptor positive allosteric modulators, primary screen, CHO-K1 cells, Fluo-8 calcium fluorescence, 1536-well; Muscarinic acetylcholine receptor M1 (Homo sapiens), P11229; actives 0.088% (n = 360,000); activation, % at 3 µM; CHO-K1 hM1, ACh EC20; 0% = ACh EC20, 100% = maximal ACh; in the data active = activation above about 19%, passing the limit was not always enough
CHRM5 antagonist: human M5 muscarinic receptor antagonists, primary screen, CHO cells, Fluo-8 calcium fluorescence | Muscarinic acetylcholine receptor M5 (Homo sapiens), P08912 | CHO-hM5 cells, ACh EC80 | inhibition, % at 3 µM | actives 0.59% (n = 360,000) | AID 624040, 2012;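 active = inhibition above a per-plate cutoff, the mean of that plate's test compounds plus 3 SD, cut at about 27% in these data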
CHRM1 antagonist: human M1 muscarinic receptor antagonists, primary screen, CHO-K1 cells, Fluo-8 calcium fluorescence, 1536-well; Muscarinic acetylcholine receptor M1 (Homo sapiens), P11229; CHO-K1 hM1, ACh EC80 antagonist; inhibition, % at 3 µM; actives 1.3% (n = 360,000); AID 588852, 2011;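 active = percent inhibition above its own plate's cutoff, namely the mean of that plate's compound wells plus 3 SD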;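 also: peak over basal fluorescence ratio during 140 s after agonist addition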
CHRM5 PAM: human M5 muscarinic receptor positive allosteric modulators, primary screen, CHO-K1 cells, Fluo-8 calcium fluorescence; actives 0.3% (n = 360,000); CHO-K1 hM5, ACh EC20 PAM; 0% = ACh EC20, 100% = ACh EC100; activation, % at 3 µM; AID 624038, 2012; Muscarinic acetylcholine receptor M5 (Homo sapiens), P08912;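 active = activation above the run cutoff, the mean activation of all test compounds plus 3 SD, cut at about 18% in these data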
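Assay system – human M5 receptor in CHO-K1 cells · Read-out – % activation, ACh-normalized · Technique – Fluo-8 calcium fluorescence · Dosing – single-point, 3 µM nominal · Incubation – Fluo-8 loading 80 min at 37 °C plus 30 min room temperature · Repeats – singlicate, one well per test compound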
M1 ag: human M1 muscarinic receptor agonists, primary screen, Fluo-8 calcium fluorescence, CHO-K1 cells, HTS; Muscarinic acetylcholine receptor M1 (Homo sapiens), P11229; CHO-K1 hM1, agonist mode; 0% DMSO, 100% acetylcholine EC100; activation, % at 3 µM; actives 0.33% (n = 360,000);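 active = activation above the run's mean compound activation plus 3 SD, cut at about 16% in these data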;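 also: peak over basal fluorescence ratio within a 140 s kinetic read after compound addition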
Each line names hits and unclear results; the compound was inactive in the other large screens. Sampled rows, rich in hits. Any-hit rate of the full collection: about 2%.

COC(=O)c1ccc2c(c1)C(C)(C)C(/C=C/c1ccccc1O)=[N+]2C	CHRM5 agonist 23.5
CCOC(=O)c1ccc(S(=O)(=O)n2c(=O)oc3ccccc32)cc1	CHRM1 antagonist 31
CCOC(=O)C1=CCN(S(=O)(=O)c2ccc(C)cc2)C1c1ccc(C(C)C)cc1 (centres undefined)	none
CN1CCCC(CC2c3ccccc3Sc3ccccc32)C1 (centres undefined)	CHRM5 antagonist 99.0, CHRM1 antagonist 98.7
CC1(C(=O)Nc2ccc3c(c2)OCCO3)CN(S(C)(=O)=O)CC(=O)N1CCc1ccccc1 (centres undefined)	none (no result: M1 PAM, CHRM1 antagonist, M1 ag)
O=C1C=CC(n2cc(F)c(=O)[nH]c2=O)O1 (centres undefined)	none
Cc1ccc(C(C)C)c(OCCCCN2CCNCC2)c1	none
CCc1nc2ccc(C(=O)NCCOc3ccc(OC)cc3)cn2c1N(CC)CCN(C)C	none
O=C(CN1CCN(S(=O)(=O)c2ccc(Cl)cc2)CC1)c1ccc(O)c(O)c1	M1 PAM 27.0
Cc1cccc(NC(=O)CSc2nc3ccccc3c(=O)n2C)c1C	CHRM1 antagonist 33
Cc1ccc(COc2ccc(CNCCCN3CCCCCC3=O)cc2)cc1	CHRM1 antagonist 46.1
O=C(CSc1nc(=O)n(CCCN2CCOCC2)c2c1CCCC2)Nc1cccc([N+](=O)[O-])c1	none
CN(C(=O)c1ccccc1OCc1ccc(Cl)cc1)c1ccccc1	CHRM1 antagonist 75
CCO[C@@H]1OC(C(=O)NCc2ccccc2)=C[C@H](c2ccc(Br)cc2)[C@H]1CCCO	CHRM1 antagonist 68
CCCOC(=O)C1[C@H]2C(=O)N(C(C)c3ccc(OC)cc3)C[C@]23C=C[C@H]1O3 (some centres undefined)	none
COc1ccc(N2CC(O)(c3ccc(C)cc3)[N+]3=C2CCCC3)cc1 (centres undefined)	none
COc1cccc(NC(=O)N2CCC(NC(=O)C3CCCCC3)CC2)c1	M1 PAM 28
COC(=O)[C@]12CCCCC=C1N(Cc1ccc3c(c1)OCO3)C(=O)[C@H](CC(=O)NCCCN1CCCC1=O)C2	none (no result: M1 PAM, CHRM1 antagonist, M1 ag)
O=C(c1cccc(Br)c1)N1CCN(c2ccccn2)CC1	none
COc1ccccc1C(=O)C1CCCN(Cc2cccc(OCCO)c2)C1 (centres undefined)	none
CCCNC(=O)C1(C)CCN(C(=O)c2ccc(F)c(Cl)c2)C1 (centres undefined)	none
c1ccc(-n2nnnc2Oc2ccc(-c3nnco3)cc2)cc1	CHRM5 agonist 84, CHRM5 antagonist 79
COc1cc(NC(=O)C2(C)CCCN2C)cc(OC)c1OC (centres undefined)	none
COc1ccc(CCN2C(=O)CCC2(C)c2nnnn2-c2c(C)cccc2C)cc1OC (centres undefined)	none (no result: M1 PAM, CHRM1 antagonist, M1 ag)
COc1cccc(CN2CCN(Cc3cc(OC)c(OC)c(OC)c3)CC2)c1OC	none
O=C1/C(=C\c2c(NCCOCCO)nc3ccccn3c2=O)SC(=S)N1Cc1ccco1	CHRM5 agonist 60.2, M1 ag 29.6
CN(C)CCN1C(=O)C(=O)/C(=C(/O)c2ccc(F)cc2)C1c1ccccc1F (centres undefined)	CHRM5 antagonist 29.4
COc1ccc(C(C[N+](=O)[O-])c2c(C)[nH]c3ccccc23)cc1OC (centres undefined)	CHRM5 PAM 19
S=C(NCc1cccnc1)Nc1cc(Cl)cc(Cl)c1	CHRM5 antagonist 30
CS(=O)(=O)N(CC(=O)NCCC1=CCCCC1)C1CCCCC1	none
C[C@H]1CN([C@@H](C)CO)C(=O)c2cc(C#Cc3ccccn3)cnc2O[C@@H]1CN(C)Cc1ccccc1	none
N#Cc1cc(NC(=O)c2ccc(Cl)cc2)ccc1Sc1ccccc1	CHRM1 antagonist 32.4
O=[N+]([O-])c1cccc(COc2ccc(CN3CCCCC3)cc2)c1	CHRM1 antagonist 87
CCC(=O)Nc1nc(-c2ccc3c(c2)CC(C)N3S(C)(=O)=O)cs1 (centres undefined)	none
Clc1ccc(-c2cn(-c3ccc(Cl)cc3)c3[n+]2CCCCC3)cc1	none
CON(C)C(=O)CCN(Cc1ccccc1)C(=O)OC(C)(C)C	CHRM5 PAM 19
COC(=O)[C@@H](NC(=O)c1ccccc1OC1CCN(S(C)(=O)=O)CC1)C(C)C	CHRM1 antagonist 62
COc1ccc(NC(=O)C2CCN(C(=O)c3ccccc3)CC2)c(OC)c1	CHRM1 antagonist 61
COc1cccc(Nc2nc(C(N)Cc3ccccc3)cs2)n1 (centres undefined)	none
COc1ccc(-c2cc(CNc3nc(NCc4ccccc4OC)nc4ccsc34)on2)cc1	none
O=C(c1ccc(NS(=O)(=O)c2ccc(F)cc2)cc1)N1CCCCC1	none
Cc1cc(C)nc(/N=C(\N)Nc2ccc(OCCC(C)C)cc2)n1	CHRM5 agonist 64.5, CHRM5 antagonist 76.3, CHRM1 antagonist 84.0, M1 ag 32.9
CC1Cc2cc(-c3csc(NC(=O)Cc4cccs4)n3)ccc2N1S(C)(=O)=O (centres undefined)	CHRM1 antagonist 26
O=C1C2C3c4ccccc4C(c4ccccc43)[C@@H]2C(=O)N1c1nc(-c2ccccc2)cs1 (some centres undefined)	none
CC1CN(C(=O)c2ccc(S(=O)(=O)Nc3cccc(C(F)(F)F)c3)cc2)CC(C)O1 (centres undefined)	CHRM5 agonist 28, M1 ag 25
Cc1c(C)n(CCO)c2ncnc(Nc3ccc(F)cc3)c12	CHRM1 antagonist 43
CC(C)CC(=O)NC(=S)Nc1ccc(S(=O)(=O)NC(C)(C)C)cc1	none
CCOC(=O)[C@]12CCC=C1N(Cc1ccc3c(c1)OCO3)C(=O)[C@H](CC(=O)N1CCSCC1)C2	none (no result: M1 PAM, CHRM1 antagonist, M1 ag)
Cc1cc(N2CCCCCC2)nc2ccc(F)cc12	M1 ag 31
CC1=NNC(=O)/C1=C\c1cn(-c2ccccc2)nc1-c1ccc(F)cc1	CHRM5 antagonist 50
COc1ccc(C2=NS(=O)(=O)N(C)C(C(=O)N3CCc4ccccc4C3)=C2)cc1OC	CHRM1 antagonist 25
CNC(=O)CN(c1ccc(C23CC4CC(CC(C4)C2)C3)cc1)S(C)(=O)=O	none
